Results: ChEMBL document CHEMBL3751740, “New MKLP-2 inhibitors in the paprotrain series: Design, synthesis and biological evaluations” (Bioorg Med Chem, 2016)
Calls of active or inactive are those of the source. The rule behind the calls is not given here.

Legend:
[1] = target: T1, Kinesin-like protein KIF20A (Homo sapiens, UniProt O95235); assay: Inhibition of microtubule-stimulated N-terminal MKLP-2 (56 to 505 residues) ATPase activity isolated from human hepatocellular carcinoma cells by pyruvate kinase/lactate dehydrogenase enzyme linked assay
T1 sequence (O95235 whole entry): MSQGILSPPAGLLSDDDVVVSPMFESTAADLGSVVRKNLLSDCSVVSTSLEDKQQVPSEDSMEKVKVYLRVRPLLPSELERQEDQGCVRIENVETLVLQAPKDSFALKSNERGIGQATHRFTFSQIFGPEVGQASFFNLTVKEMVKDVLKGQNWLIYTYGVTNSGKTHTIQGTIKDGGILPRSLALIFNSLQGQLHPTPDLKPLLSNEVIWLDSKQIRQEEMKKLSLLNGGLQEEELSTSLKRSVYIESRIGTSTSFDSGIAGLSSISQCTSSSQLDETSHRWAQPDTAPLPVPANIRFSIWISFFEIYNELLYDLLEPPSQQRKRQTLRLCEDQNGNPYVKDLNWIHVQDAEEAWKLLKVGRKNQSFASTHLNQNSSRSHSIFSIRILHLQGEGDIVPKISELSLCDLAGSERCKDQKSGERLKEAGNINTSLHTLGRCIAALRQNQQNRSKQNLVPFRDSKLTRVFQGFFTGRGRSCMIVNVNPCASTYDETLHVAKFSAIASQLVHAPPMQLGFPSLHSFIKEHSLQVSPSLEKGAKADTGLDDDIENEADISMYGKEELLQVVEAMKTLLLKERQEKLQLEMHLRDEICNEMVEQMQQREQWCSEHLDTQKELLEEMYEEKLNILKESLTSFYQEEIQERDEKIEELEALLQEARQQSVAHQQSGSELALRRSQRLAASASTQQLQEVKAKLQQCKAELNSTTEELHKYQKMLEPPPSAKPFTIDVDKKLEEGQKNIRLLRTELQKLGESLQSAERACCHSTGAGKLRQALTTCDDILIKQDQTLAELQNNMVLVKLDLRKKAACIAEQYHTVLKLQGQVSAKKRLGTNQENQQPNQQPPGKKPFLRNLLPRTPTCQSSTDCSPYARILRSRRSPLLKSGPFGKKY

Ovis aries [2] = organism: Ovis aries; assay: Induction of sheep brain microtubule disassembly by UV spectrophotometric analysis
In short: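 Sheep brain tubulin, purified by two assembly/disassembly cycles and held in MES buffer with GTP at pH 6.6, was polymerized at 37 °C for 10 min. Compound was then added to the MTs at 0 °C and depolymerization was followed over the next few minutes by turbidity at 350 nm.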

KB [3] = assay: Growth inhibition of human KB cells at 10 uM after 72 hrs by MTS assay; type: functional; settings: for inhibition of growth at 10 µM: read-out: GI
In short: (§1)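 KB cells were grown in DMEM with 25 mM glucose and 10% FCS at 37 °C, 5% CO2, and seeded at 500 cells/well. 24 h later, compound in DMSO (1% final) was added at 10 µM or 1 µM for 72 h; controls received DMSO alone. Runs were in duplicate. Viable cells were read with MTS at 490 nm.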

[4] = target: T1, Kinesin-like protein KIF20A; assay: Inhibition of N-terminal MKLP2 (56 to 505 residues) ATPase basal activity isolated from human hepatocellular carcinoma cells by pyruvate kinase/lactate dehydrogenase enzyme linked assay
Ovis aries [5] = organism: Ovis aries; assay: (§2) Inhibition of sheep brain tubulin polymerization by UV spectrophotometric analysis; set-up: concentration or dose not given beside the values
In short: (§3)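 Tubulin purified from sheep brain by two assembly/disassembly cycles, about 2–3 mg/mL in 0.1 M MES, 0.5 mM MgCl2, 1 mM EGTA, 1 mM GTP, pH 6.6. Compound in DMSO added at 0 °C, then moved to a 37 °C thermostated cell. Assembly followed by turbidity at 350 nm for a few min.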

KB [6] = assay: Growth inhibition of human KB cells at 1 uM after 72 hrs by MTS assay; type: functional; settings: for inhibition of growth at 1 µM: read-out: GI; in short: as §1
[7] = as §2; set-up: species or system Ovis aries; in short: as §3
KB [8] = assay: Growth inhibition of human KB cells after 72 hrs by MTS assay; type: functional
Ovis aries [9] = organism: Ovis aries; assay: Inhibition of sheep brain microtubule disassembly by UV spectrophotometric analysis; set-up: concentration or dose not given beside the values

| Structure (SMILES) | IC50 [1] | Activity (Ovis aries [2]) | IC50 [4] | inhibition (Ovis aries [5]; concentration not given here) | IC50 [7] | GI50 (KB [8]) | Activity (Ovis aries [9]) | inhibition (Ovis aries [5]) | inhibition of growth at 10 µM (KB [3]) | growth inhibition (GI) (KB [6]) | inhibition of growth at 1 µM (KB [6]) | growth inhibition (GI) (KB [3]) |
| --- | --- | --- | --- | --- | --- | --- | --- | --- | --- | --- | --- | --- |
| N#C/C(=C\c1ccc(C(F)(F)F)cc1)c1c[nH]c2ccccc12 | Not Active | inactive | Not Active | 57% | – | – | – | – | 87% | inactive | – | – |
| CC(=O)O[C@H]1C(=O)[C@@]2(C)[C@H]([C@H](OC(=O)c3ccccc3)[C@]3(O)C[C@H](OC(=O)[C@H](O)[C@@H](NC(=O)c4ccccc4)c4ccccc4)C(C)=C1C3(C)C)[C@]1(OC(C)=O)CO[C@@H]1C[C@@H]2O [PACLITAXEL] | Not Active | – | Not Active | – | 1 µM | 0.001 µM | – | – | – | – | – | – |
| COc1cc2c(c(OC)c1OC)-c1ccc(OC)c(=O)cc1[C@@H](NC(C)=O)CC2 [COLCHICINE] | Not Active | – | Not Active | – | – | 0.0042 µM | – | – | – | – | – | – |
| COc1ccc2[nH]c(C)c(/C(C#N)=C/c3cccnc3)c2c1 | – | inactive | – | – | – | – | – | inactive | 69% | – | – | – |
| N#CC(Cc1cccnc1)c1c[nH]c2ccccc12 (stereo not given) | – | – | – | 16% | – | – | 21% | – | 5% | – | – | – |
| COc1cccc(/C=C(\C#N)c2c[nH]c3ccccc23)c1 | Not Active | – | Not Active | 37% | – | – | 38% | – | 89% | inactive | – | – |
| COc1cc(/C=C(\C#N)c2c[nH]c3ccccc23)cc(OC)c1OC | Not Active | inactive | Not Active | – | – | – | – | inactive | 81% | – | 6% | – |
| COc1ccc2[nH]cc(C(C#N)c3cccnc3)c2c1 (stereo not given) | Not Active | inactive | Not Active | – | – | – | – | inactive | 45% | – | – | – |
| COc1ccc(/C=C(\C#N)c2c[nH]c3ccccc23)c(OC)c1 | Not Active | inactive | Not Active | 76% | 12 µM | – | – | – | 99% | – | 35% | – |
| CSc1ccc(/C=C(\C#N)c2c[nH]c3ccccc23)cc1 | Not Active | inactive | Not Active | – | – | – | – | inactive | 98% | inactive | – | – |
| COc1ccc(/C=C(\C#N)c2c[nH]c3ccccc23)cc1OC | Not Active | inactive | Not Active | 62% | 20 µM | – | – | – | 99% | – | 25% | – |
| COc1cc(OC)c(OC)cc1/C=C(\C#N)c1c[nH]c2ccccc12 | Not Active | inactive | Not Active | 32% | – | – | – | – | 100% | – | 40% | – |
| N#C/C(=C\c1ccc(Cl)cc1)c1c[nH]c2ccccc12 | – | inactive | – | 13% | – | – | – | – | 78% | – | – | – |
| N#C/C(=C\c1cccnc1)c1c(-c2ccsc2)[nH]c2ccccc12 | Not Active | inactive | Not Active | 70% | 9.2 µM | – | – | – | 99% | – | 12% | – |
| COc1ccc2[nH]cc(/C(=C/C#N)Cc3cccnc3)c2c1 | Not Active | inactive | Not Active | 33% | – | – | – | – | – | – | – | inactive |
| N#C/C(=C\c1cccnc1)c1c[nH]c2ncccc12 | – | inactive | – | 19% | – | – | – | – | 100% | – | 29% | – |

Now from value to compound, other results behind:

| IC50 [1] | Activity (Ovis aries [2]) | IC50 [4] | inhibition (Ovis aries [5]; concentration not given here) | IC50 [7] | GI50 (KB [8]) | Activity (Ovis aries [9]) | inhibition (Ovis aries [5]) | Structure (SMILES) | inhibition of growth at 10 µM (KB [3]) | growth inhibition (GI) (KB [6]) | inhibition of growth at 1 µM (KB [6]) | growth inhibition (GI) (KB [3]) |
| --- | --- | --- | --- | --- | --- | --- | --- | --- | --- | --- | --- | --- |
| Not Active | – | Not Active | – | – | – | 13% | inactive | COc1cc(OC)c(/C=C(\C#N)c2c[nH]c3ccccc23)c(OC)c1 | 83% | inactive | – | – |
| Not Active | – | Not Active | 33% | – | – | 13% | – | N#C/C(=C\c1cccnc1)c1c(-c2ccccc2)[nH]c2ccccc12 | 93% | inactive | – | – |
| Not Active | – | Not Active | 53% | 115 µM | – | 15% | – | COc1ccc2c(c1)c(/C(C#N)=C/c1cccnc1)cn2C | 33% | – | – | – |
| Not Active | inactive | Not Active | – | – | – | – | inactive | COc1cccc(/C=C(\C#N)c2c[nH]c3ccccc23)c1OC | 100% | – | 2% | – |
| – | inactive | – | – | – | – | – | inactive | N#C/C(=C\c1cccc(Cl)c1)c1c[nH]c2ccccc12 | 94% | – | 19% | – |
| Not Active | – | Not Active | 22% | – | – | 47% | – | COc1cc(/C=C(\C#N)c2c[nH]c3ccccc23)cc(OC)c1O | 95% | – | 59% | – |
| – | – | – | 31% | – | – | 11% | – | COc1cc(/C=C(\C#N)c2c[nH]c3ccccc23)cc(OC)c1 | 96% | – | 31% | – |
| Not Active | inactive | Not Active | – | – | – | – | inactive | COc1ccc2c(c1)c(/C(C#N)=C/c1cccnc1)cn2C(C)=O | 74% | – | – | – |
| – | inactive | – | 22% | – | – | – | – | N#C/C(=C\c1ccc(F)cc1)c1c[nH]c2ccccc12 | 84% | inactive | – | – |
| Not Active | inactive | Not Active | – | – | – | – | inactive | COc1cccc2c(/C(C#N)=C/c3cccnc3)c[nH]c12 | 85% | inactive | – | – |
| Not Active | – | Not Active | – | – | 0.00013 µM | – | – | CC(=O)O[C@@]12CO[C@@H]1C[C@H](O)[C@@]1(C)C(=O)[C@H](O)C3=C(C)[C@@H](OC(=O)[C@H](O)[C@@H](NC(=O)OC(C)(C)C)c4ccccc4)C[C@@](O)([C@@H](OC(=O)c4ccccc4)[C@H]21)C3(C)C [DOCETAXEL ANHYDROUS] | – | – | – | – |
| Not Active | inactive | Not Active | 11% | – | – | – | – | COc1ccc2[nH]cc(/C(C#N)=C/C=C/c3cccnc3)c2c1 | 10% | – | – | – |
| – | inactive | – | 45% | – | – | – | – | N#C/C(=C\c1c[nH]c2ccccc12)c1cccnc1 | 23% | – | – | – |
| Not Active | – | Not Active | – | – | – | 14% | inactive | COc1ccc2[nH]cc(C(=O)/C(C#N)=C/c3cccnc3)c2c1 | 27% | – | – | – |
